Test results published in ChEMBL document CHEMBL1138579, “Synthesis of alkenyldiarylmethanes (ADAMs) containing benzo[d]isoxazole and oxazolidin-2-one rings, a new series of potent non-nucleoside HIV-1 reverse transcriptase inhibitors” (Eur J Med Chem, 2009).

Target: Human immunodeficiency virus type 1 reverse transcriptase (Human immunodeficiency virus 1, UniProt Q72547)
Assay: Inhibition of HIV1 recombinant reverse transcriptase assessed as incorporation of [32P]GTP into poly(rC).oligo(dG) (rCdG) homopolymer template primer
In short: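 Purified recombinant HIV-1 RT, p66/51 heterodimer. Activity followed by [32P]GTP incorporation into poly(rC)·oligo(dG) homopolymer template-primer. IC50 taken as the mean of at least two separate experiments.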
With `COC(=O)CCC/C=C(/c1cc(C)c2onc(OC)c2c1)c1cc(C)c2oc(=O)n(C)c2c1` the IC50 was 0.25 µM.
With `COc1noc2c(C)cc(/C(=C\CCN3CCOC3=O)c3cccc(C#N)c3)cc12` the IC50 was 39.2 µM.
For `COc1noc2c(C)cc(C(=CCCN3CCOC3=O)c3cc(C)c4onc(OC)c4c3)cc12`, the IC50 was 0.93 µM.
With `COC(=O)c1cc(/C(=C/CCN2CCOC2=O)c2cc(C)c3onc(OC)c3c2)cc(C)c1OC` the IC50 was 18.2 µM.
Work on `COC(=O)c1cc(/C(=C/CCN2CCOC2=O)c2cc(C)c3onc(OC)c3c2)cc(Cl)c1OC` yielded an IC50 of 5.88 µM.
For `COc1noc2c(C)cc(/C(=C\CCN3CCOC3=O)c3cc(C)c4oc(=O)n(C)c4c3)cc12`, the IC50 was 3.6 µM.
Work on `COC(=O)c1cc(/C(=C\CCN2CCOC2=O)c2cc(C)c3onc(OC)c3c2)cc(C)c1OC` yielded an IC50 of 0.63 µM.

System: not listed separately
Assay: Cytotoxicity against human MT4 cells by MTT assay
Type: cell-based
`Cc1ccnc2c1NC(=O)c1cccnc1N2C1CC1` [NEVIRAPINE] showed a CC50 greater than 200 µM.
